Laboratory results from ChEMBL document CHEMBL1147066, “Structural basis of action for a human ether-a-go-go-related gene 1 potassium channel activator” (Proc Natl Acad Sci U S A, 2007).

How the values were obtained:
[1] = biological target: T1, Voltage-gated inwardly rectifying potassium channel KCNH2 (Homo sapiens, UniProt Q12809); test: Activation of human ERG1 isoform 1 expressed in Xenopus laevis oocytes assessed as shifting of voltage dependence of inactivation towards positive potentials at 1 uM by two electrode voltage clamp technique; assay type: cell-based; conditions: oocyte
Method in brief: (§1)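 hERG1 (WT or point mutant) cRNA injected into Xenopus oocytes; two-electrode voltage clamp 1-5 days later. Bath: 96 mM NaCl, 2 mM KCl, 1 mM CaCl2, 2 mM MgCl2, 5 mM Hepes, pH 7.6. Holding potential -90 mV. Protocols repeated 10-15 min after adding compound to the bath, diluted from a 10 mM DMSO stock; one concentration per oocyte.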

[2] = biological target: T2, Voltage-gated inwardly rectifying potassium channel KCNH2 (Homo sapiens, UniProt Q12809, L553A); test: (§2) Activation of human ERG1 L553A mutant expressed in Xenopus laevis oocytes assessed as slowing of tail current deactivation at 3 uM by two electrode voltage clamp technique; assay type: cell-based; conditions: oocyte; method in brief: as §1
[3] = biological target: T1, Voltage-gated inwardly rectifying potassium channel KCNH2; test: Activation of human ERG1 isoform 1 expressed in Xenopus laevis oocytes assessed as enhancement of current magnitude by two electrode voltage clamp technique; assay type: cell-based; conditions: oocyte
[4] = biological target: Voltage-gated inwardly rectifying potassium channel KCNH2 (Homo sapiens, UniProt Q12809, V549A); test: Activation of human ERG1 V549A mutant expressed in Xenopus laevis oocytes assessed as shifting of voltage dependence of inactivation towards positive potentials at 3 uM by two electrode voltage clamp technique; assay type: cell-based; conditions: oocyte; method in brief: as §1
[5] = biological target: T3, Voltage-gated inwardly rectifying potassium channel KCNH2 (Homo sapiens, UniProt Q12809, V659A); test: (§3) Activation of human ERG1 V659A mutant expressed in Xenopus laevis oocytes assessed as slowing of tail current deactivation at 3 uM by two electrode voltage clamp technique; assay type: cell-based; conditions: oocyte; method in brief: as §1
[6] = biological target: Voltage-gated inwardly rectifying potassium channel KCNH2 (Homo sapiens, UniProt Q12809, I662A); test: Activation of human ERG1 I662A mutant expressed in Xenopus laevis oocytes assessed as shifting of voltage dependence of inactivation towards positive potentials at 3 uM by two electrode voltage clamp technique; assay type: cell-based; conditions: oocyte; method in brief: as §1
[7] = biological target: T2, Voltage-gated inwardly rectifying potassium channel KCNH2; test: as §2; assay type: cell-based; conditions: oocyte; method in brief: as §1; remark: listed apart in the source
[8] = biological target: T4, Voltage-gated inwardly rectifying potassium channel KCNH2 (Homo sapiens, UniProt Q12809, F557L); test: (§4) Activation of human ERG1 F557L mutant expressed in Xenopus laevis oocytes assessed as slowing of tail current deactivation at 3 uM by two electrode voltage clamp technique; assay type: cell-based; conditions: oocyte; method in brief: as §1
[9] = biological target: T3, Voltage-gated inwardly rectifying potassium channel KCNH2; test: as §3; assay type: cell-based; conditions: oocyte; method in brief: as §1; remark: listed apart in the source
[10] = biological target: T4, Voltage-gated inwardly rectifying potassium channel KCNH2; test: Activation of human ERG1 F557L mutant expressed in Xenopus laevis oocytes assessed as shifting of voltage dependence of inactivation towards positive potentials at 30 uM by two electrode voltage clamp technique; assay type: cell-based; conditions: oocyte; method in brief: as §1
[11] = biological target: T1, Voltage-gated inwardly rectifying potassium channel KCNH2; test: Binding affinity to human ERG1 expressed in Xenopus laevis oocytes assessed as half-saturation concentration; assay type: cell-based, Oocyte; conditions: read-out: Activity
[12] = biological target: T1, Voltage-gated inwardly rectifying potassium channel KCNH2; test: Activation of human ERG1 isoform 1 expressed in Xenopus laevis oocytes assessed as shifting of voltage dependence of inactivation towards positive potentials at 30 uM by two electrode voltage clamp technique; assay type: cell-based; conditions: oocyte; method in brief: as §1
[13] = biological target: T1, Voltage-gated inwardly rectifying potassium channel KCNH2; test: Activation of human ERG1 isoform 1 expressed in Xenopus laevis oocytes assessed as increase in peak tail current magnitude by two electrode voltage clamp technique; assay type: cell-based, Oocyte
[14] = biological target: Voltage-gated inwardly rectifying potassium channel KCNH2 (Homo sapiens, UniProt Q12809, G628C/S631C); test: Effect on human ERG1 G628C/S631C mutant expressed in Xenopus laevis oocytes at 3 uM by two electrode voltage clamp technique; assay type: cell-based; conditions: oocyte
[15] = biological target: T1, Voltage-gated inwardly rectifying potassium channel KCNH2; test: Activation of human ERG1 isoform 1 expressed in Xenopus laevis oocytes assessed as shifting of voltage dependence of inactivation towards positive potentials at 10 uM by two electrode voltage clamp technique; assay type: cell-based; conditions: oocyte; method in brief: as §1
[16] = biological target: T5, Voltage-gated inwardly rectifying potassium channel KCNH2 (Homo sapiens, UniProt Q12809, L666A); test: Activation of human ERG1 L666A mutant expressed in Xenopus laevis oocytes assessed as shifting of voltage dependence of inactivation towards positive potentials at 3 uM by two electrode voltage clamp technique; assay type: cell-based; conditions: oocyte; method in brief: as §1
[17] = biological target: T1, Voltage-gated inwardly rectifying potassium channel KCNH2; test: Activation of human ERG1 isoform 1 expressed in Xenopus laevis oocytes assessed as slowing of tail current deactivation by two electrode voltage clamp technique; assay type: cell-based; conditions: oocyte; method in brief: as §1
[18] = biological target: Voltage-gated inwardly rectifying potassium channel KCNH2 (Homo sapiens, UniProt Q12809, Y667A); test: Activation of human ERG1 Y667A mutant expressed in Xenopus laevis oocytes assessed as shifting of voltage dependence of inactivation towards positive potentials at 3 uM by two electrode voltage clamp technique; assay type: cell-based; conditions: oocyte; method in brief: as §1
[19] = biological target: T1, Voltage-gated inwardly rectifying potassium channel KCNH2; test: Activation of human ERG1 isoform 1 expressed in Xenopus laevis oocytes assessed as shifting of voltage dependence of inactivation towards positive potentials at 3 uM by two electrode voltage clamp technique; assay type: cell-based; conditions: oocyte; method in brief: as §1
[20] = biological target: T5, Voltage-gated inwardly rectifying potassium channel KCNH2; test: Activation of human ERG1 L666A mutant expressed in Xenopus laevis oocytes assessed as shifting of voltage dependence of inactivation towards positive potentials at 30 uM by two electrode voltage clamp technique; assay type: cell-based; conditions: oocyte; method in brief: as §1
[21] = biological target: T1, Voltage-gated inwardly rectifying potassium channel KCNH2; test: Activation of human ERG1 isoform 1 expressed in Xenopus laevis oocytes assessed as shifting of voltage dependence of inactivation towards positive potentials by two electrode voltage clamp technique; assay type: cell-based, Oocyte; method in brief: as §1
[22] = biological target: Voltage-gated inwardly rectifying potassium channel KCNH2 (Homo sapiens, UniProt Q12809, Y652A); test: Activation of human ERG1 Y652A mutant expressed in Xenopus laevis oocytes assessed as slowing of tail current deactivation at 3 uM by two electrode voltage clamp technique; assay type: cell-based; conditions: oocyte; method in brief: as §1
[23] = biological target: Voltage-gated inwardly rectifying potassium channel KCNH2 (Homo sapiens, UniProt Q12809, L550A); test: Activation of human ERG1 L550A mutant expressed in Xenopus laevis oocytes assessed as shifting of voltage dependence of inactivation towards positive potentials at 3 uM by two electrode voltage clamp technique; assay type: cell-based; conditions: oocyte; method in brief: as §1
[24] = biological target: T1, Voltage-gated inwardly rectifying potassium channel KCNH2; test: Activation of human ERG1 expressed in CHO cells assessed as enhancement of current magnitude at 10 uM by two electrode voltage clamp technique; assay type: cell-based
[25] = biological target: T6, Voltage-gated inwardly rectifying potassium channel KCNH2 (Homo sapiens, UniProt Q12809, N658A); test: (§5) Activation of human ERG1 N658A mutant expressed in Xenopus laevis oocytes assessed as slowing of tail current deactivation at 3 uM by two electrode voltage clamp technique; assay type: cell-based; conditions: oocyte; method in brief: as §1
[26] = biological target: T4, Voltage-gated inwardly rectifying potassium channel KCNH2; test: as §4; assay type: cell-based; conditions: oocyte; method in brief: as §1; remark: listed apart in the source
[27] = biological target: T5, Voltage-gated inwardly rectifying potassium channel KCNH2; test: Inhibition of human ERG1 L666A mutant expressed in Xenopus laevis oocytes assessed as decrease in current amplitude by two electrode voltage clamp technique; assay type: cell-based; conditions: oocyte; method in brief: as §1
[28] = biological target: T6, Voltage-gated inwardly rectifying potassium channel KCNH2; test: as §5; assay type: cell-based; conditions: oocyte; method in brief: as §1; remark: listed apart in the source

**Q.** How did the Activity [1] turn out when `COc1ccc2nccc(C(=O)CC[C@@H]3CCN(CC#Cc4cc(F)cc(F)c4F)C[C@@H]3C(=O)O)c2c1` was run?
**A.** The Activity was 10.2 mV.

**Q.** What about the Activity [2] of the same compound?
**A.** The Activity was “Not Active”.

**Q.** And the Activity [3]?
**A.** Its Activity is “Active”.

**Q.** What about the Activity [4] of the same compound?
**A.** Its Activity is “Active”.

**Q.** What about the Activity [5] of the same compound?
**A.** The Activity was “Not Active”.

**Q.** And the Activity [6]?
**A.** The Activity was “Active”.

**Q.** And the Activity [7]?
**A.** The Activity was “Not Active”.

**Q.** What about the Activity [8] of the same compound?
**A.** The Activity was “Not Active”.

**Q.** And the Activity [9]?
**A.** The Activity was “Not Active”.

**Q.** What about the Activity [10] of the same compound?
**A.** Its Activity is less than 10 mV.

**Q.** What about the Kd [11] of the same compound?
**A.** Its Kd is 9.4 µM.

**Q.** And the Activity [12]?
**A.** The Activity was 36.9 mV.

**Q.** And the EC50 [13]?
**A.** Its EC50 is 15 µM.

**Q.** What about the Activity [14] of the same compound?
**A.** The Activity was “Not Active”.

**Q.** What about the Activity [15] of the same compound?
**A.** The Activity was 28 mV.

**Q.** What about the Activity [16] of the same compound?
**A.** The Activity was “Active”.

**Q.** And the Activity [17]?
**A.** Its Activity is “Active”.

**Q.** And the Activity [18]?
**A.** Its Activity is “Active”.

**Q.** And the Activity [19]?
**A.** The Activity was 17.2 mV.

**Q.** And the Activity [20]?
**A.** The Activity was less than 10 mV.

**Q.** What about the EC50 [21] of the same compound?
**A.** The EC50 was 8 µM.

**Q.** And the Activity [22]?
**A.** Its Activity is “Active”.

**Q.** And the Activity [23]?
**A.** Its Activity is “Active”.

**Q.** What about the Activity [24] of the same compound?
**A.** Its Activity is 15%.

**Q.** And the Activity [25]?
**A.** The Activity was “Not Active”.

**Q.** And the Activity [26]?
**A.** Its Activity is “Not Active”.

**Q.** And the Activity [27]?
**A.** Its Activity is “Active”.

**Q.** And the Activity [28]?
**A.** The Activity was “Not Active”.
